{"source": "ChEMBL document CHEMBL4257486", "about": "“A novel allosteric inhibitor that prevents IKKβ activation” (Medchemcomm, 2018)", "key": {"[1]": {"biological_target": "Insulin-like growth factor 1 receptor (Homo sapiens) (UniProt P08069)", "sequence (P08069 31-736 limits assumed)": "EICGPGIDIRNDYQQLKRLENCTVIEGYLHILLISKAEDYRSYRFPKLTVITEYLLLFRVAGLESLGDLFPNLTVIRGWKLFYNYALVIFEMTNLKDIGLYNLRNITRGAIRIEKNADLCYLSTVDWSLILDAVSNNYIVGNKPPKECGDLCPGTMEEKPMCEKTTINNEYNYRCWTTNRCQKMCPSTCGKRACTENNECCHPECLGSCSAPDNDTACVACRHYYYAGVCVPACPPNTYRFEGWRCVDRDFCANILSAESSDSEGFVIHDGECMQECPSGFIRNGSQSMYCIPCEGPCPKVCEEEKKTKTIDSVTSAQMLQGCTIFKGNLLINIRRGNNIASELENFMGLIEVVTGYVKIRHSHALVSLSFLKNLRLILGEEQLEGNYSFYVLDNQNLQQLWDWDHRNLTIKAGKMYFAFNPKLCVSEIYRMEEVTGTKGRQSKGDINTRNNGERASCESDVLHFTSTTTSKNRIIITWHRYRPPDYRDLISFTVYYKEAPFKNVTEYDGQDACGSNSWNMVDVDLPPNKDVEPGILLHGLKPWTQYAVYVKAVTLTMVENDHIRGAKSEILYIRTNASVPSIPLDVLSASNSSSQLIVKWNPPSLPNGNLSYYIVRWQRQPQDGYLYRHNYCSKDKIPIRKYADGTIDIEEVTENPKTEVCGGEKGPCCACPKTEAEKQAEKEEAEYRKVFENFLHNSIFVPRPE", "sequence (P08069 741-1367 limits assumed)": "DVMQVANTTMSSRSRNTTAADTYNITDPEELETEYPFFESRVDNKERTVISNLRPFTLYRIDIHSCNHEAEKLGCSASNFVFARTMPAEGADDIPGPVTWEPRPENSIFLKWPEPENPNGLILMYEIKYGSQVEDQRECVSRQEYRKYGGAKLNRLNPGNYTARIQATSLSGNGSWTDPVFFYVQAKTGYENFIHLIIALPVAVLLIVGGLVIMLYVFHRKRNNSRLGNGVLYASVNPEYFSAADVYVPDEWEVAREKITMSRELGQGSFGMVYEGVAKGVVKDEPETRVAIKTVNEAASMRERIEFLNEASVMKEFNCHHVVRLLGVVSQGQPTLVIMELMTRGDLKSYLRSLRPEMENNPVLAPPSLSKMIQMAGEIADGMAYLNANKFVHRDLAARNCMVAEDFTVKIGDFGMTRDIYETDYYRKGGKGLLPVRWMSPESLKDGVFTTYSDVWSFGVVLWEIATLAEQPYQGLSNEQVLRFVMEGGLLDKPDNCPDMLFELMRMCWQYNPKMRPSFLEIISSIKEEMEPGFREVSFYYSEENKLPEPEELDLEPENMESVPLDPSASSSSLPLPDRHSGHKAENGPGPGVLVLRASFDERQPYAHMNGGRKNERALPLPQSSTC", "assay": "Inhibition of human activated IGF-1R using KKKSPGEYVNIEFG as substrate at 100 uM after 40 mins in presence of [gamma-33P-ATP] by scintillation counting analysis", "method_in_brief": "(§1)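 Radiometric [γ-33P]ATP assay (specific activity approx. 500 cpm/pmol) run by an outsourced service. Compound was added first from a 50x stock in DMSO, giving 2% DMSO final. Positive controls contained DMSO only; blanks used a reference inhibitor to set 0% activity. Reactions were started with MgATP mix, run 40 min at room temperature, and stopped with 3% phosphoric acid. They were spotted on P30 filtermat, washed in 75 mM phosphoric acid and methanol, and scintillation counted.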"}, "HEK293": {"tested_on": "HEK293", "assay": "Cytotoxicity in HEK293T cells expressing pGL4.32[luc2p/NF-kBRE/Hygro] by MTT assay", "type": "cell-based", "conditions": "human", "method_in_brief": "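HEK293T cells were co-transfected with pGL4.32 and pGL4.74, re-seeded in 96-well plates, and treated with or without compound for 30 min. They were then stimulated with 10 ng/ml TNFα for 6-8 h, as in the reporter assay. MTT (20 µl of 5 mg/ml in PBS) was added for 4 h at 37 °C. Formazan was dissolved in DMSO and read at 490 nm. Values are mean±SD of at least triplicate measurements.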"}, "Homo sapiens": {"organism": "Homo sapiens", "assay": "Inhibition of human PKA using LRRASLG (Kemptide) as substrate at 100 uM after 40 mins in presence of [gamma-33P-ATP] by scintillation counting analysis", "method_in_brief": "as §1"}, "[2]": {"biological_target": "Epidermal growth factor receptor (Homo sapiens) (UniProt P00533)", "sequence (P00533 whole entry)": "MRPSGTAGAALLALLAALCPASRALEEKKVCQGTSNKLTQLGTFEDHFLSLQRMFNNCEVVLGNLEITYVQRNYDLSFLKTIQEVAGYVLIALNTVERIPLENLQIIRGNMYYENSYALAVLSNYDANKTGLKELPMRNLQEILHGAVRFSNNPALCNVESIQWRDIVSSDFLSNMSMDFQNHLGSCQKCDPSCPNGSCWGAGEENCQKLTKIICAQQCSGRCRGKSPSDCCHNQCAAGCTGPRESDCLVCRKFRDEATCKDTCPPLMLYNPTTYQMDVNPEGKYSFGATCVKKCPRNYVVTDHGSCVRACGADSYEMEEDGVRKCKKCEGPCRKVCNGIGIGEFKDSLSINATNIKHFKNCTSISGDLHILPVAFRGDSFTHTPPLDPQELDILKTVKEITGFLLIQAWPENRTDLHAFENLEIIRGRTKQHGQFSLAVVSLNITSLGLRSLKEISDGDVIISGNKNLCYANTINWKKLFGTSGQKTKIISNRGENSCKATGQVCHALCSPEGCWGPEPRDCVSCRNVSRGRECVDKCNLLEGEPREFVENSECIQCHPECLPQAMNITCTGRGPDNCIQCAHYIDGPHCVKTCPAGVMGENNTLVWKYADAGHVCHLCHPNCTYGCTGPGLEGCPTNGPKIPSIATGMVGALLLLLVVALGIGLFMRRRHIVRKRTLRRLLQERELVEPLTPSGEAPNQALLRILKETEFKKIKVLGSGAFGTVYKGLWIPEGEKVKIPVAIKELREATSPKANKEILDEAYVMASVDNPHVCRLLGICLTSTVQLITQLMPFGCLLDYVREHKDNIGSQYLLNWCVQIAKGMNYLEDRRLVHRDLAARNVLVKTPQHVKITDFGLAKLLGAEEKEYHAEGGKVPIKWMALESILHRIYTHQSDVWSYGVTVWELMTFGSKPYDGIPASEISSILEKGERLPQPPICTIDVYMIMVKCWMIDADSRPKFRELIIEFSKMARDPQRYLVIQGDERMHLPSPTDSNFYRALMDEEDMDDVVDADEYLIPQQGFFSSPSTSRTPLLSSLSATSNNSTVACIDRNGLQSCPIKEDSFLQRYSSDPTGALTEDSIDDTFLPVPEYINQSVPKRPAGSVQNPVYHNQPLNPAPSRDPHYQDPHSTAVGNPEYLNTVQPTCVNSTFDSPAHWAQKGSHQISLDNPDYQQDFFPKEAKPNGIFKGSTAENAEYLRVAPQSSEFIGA", "assay": "Inhibition of human EGFR using poly[Glu:Tyr] (4:1) as substrate at 100 uM after 40 mins in presence of [gamma-33P-ATP] by scintillation counting analysis", "method_in_brief": "as §1"}, "[3]": {"biological_target": "T1, Tyrosine-protein kinase JAK3 (Homo sapiens) (UniProt P52333)", "T1 sequence (whole entry)": "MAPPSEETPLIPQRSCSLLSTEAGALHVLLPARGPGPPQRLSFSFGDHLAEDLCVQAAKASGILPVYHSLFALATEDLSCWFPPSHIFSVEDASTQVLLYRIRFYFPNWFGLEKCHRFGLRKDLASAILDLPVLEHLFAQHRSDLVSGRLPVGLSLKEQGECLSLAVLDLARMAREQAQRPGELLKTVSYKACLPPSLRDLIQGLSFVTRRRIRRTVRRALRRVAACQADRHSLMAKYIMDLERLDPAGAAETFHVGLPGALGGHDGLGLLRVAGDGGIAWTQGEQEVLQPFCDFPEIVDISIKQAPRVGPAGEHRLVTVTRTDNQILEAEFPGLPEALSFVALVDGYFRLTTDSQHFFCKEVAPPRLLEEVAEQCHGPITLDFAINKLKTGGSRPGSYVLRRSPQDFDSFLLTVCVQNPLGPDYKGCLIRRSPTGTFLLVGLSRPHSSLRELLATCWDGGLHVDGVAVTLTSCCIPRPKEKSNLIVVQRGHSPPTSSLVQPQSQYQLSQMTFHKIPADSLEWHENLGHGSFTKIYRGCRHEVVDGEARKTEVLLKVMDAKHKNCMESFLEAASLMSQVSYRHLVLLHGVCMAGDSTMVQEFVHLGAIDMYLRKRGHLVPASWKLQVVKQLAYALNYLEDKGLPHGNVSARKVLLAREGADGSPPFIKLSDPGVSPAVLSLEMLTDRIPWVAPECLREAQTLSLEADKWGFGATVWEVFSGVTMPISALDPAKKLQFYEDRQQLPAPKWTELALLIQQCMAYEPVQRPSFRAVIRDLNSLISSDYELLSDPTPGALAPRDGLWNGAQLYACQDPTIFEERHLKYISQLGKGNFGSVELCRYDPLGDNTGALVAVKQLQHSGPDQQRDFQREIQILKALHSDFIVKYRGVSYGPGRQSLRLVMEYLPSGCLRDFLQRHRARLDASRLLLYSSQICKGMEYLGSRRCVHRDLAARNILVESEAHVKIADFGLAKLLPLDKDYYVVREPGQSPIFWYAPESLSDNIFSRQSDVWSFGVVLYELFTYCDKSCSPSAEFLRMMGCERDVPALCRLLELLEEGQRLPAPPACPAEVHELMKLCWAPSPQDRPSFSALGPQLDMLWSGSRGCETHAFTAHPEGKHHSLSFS", "assay": "Inhibition of human JAK3 using GGEEEEYFELVKKKK as substrate at 100 uM after 40 mins in presence of [gamma-33P-ATP] by scintillation counting analysis", "method_in_brief": "as §1"}, "[4]": {"biological_target": "Mitogen-activated protein kinase 1 (Homo sapiens) (UniProt P28482)", "sequence (P28482 whole entry)": "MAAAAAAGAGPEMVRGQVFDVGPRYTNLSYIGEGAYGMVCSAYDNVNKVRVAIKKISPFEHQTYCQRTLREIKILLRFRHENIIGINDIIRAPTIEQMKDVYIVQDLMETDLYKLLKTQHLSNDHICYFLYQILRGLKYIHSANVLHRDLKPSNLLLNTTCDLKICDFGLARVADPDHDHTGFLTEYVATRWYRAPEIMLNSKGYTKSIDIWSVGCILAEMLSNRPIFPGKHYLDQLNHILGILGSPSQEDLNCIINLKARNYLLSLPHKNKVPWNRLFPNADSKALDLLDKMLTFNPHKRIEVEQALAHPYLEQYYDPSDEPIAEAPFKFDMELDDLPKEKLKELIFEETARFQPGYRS", "assay": "Inhibition of human MAPK1 at 100 uM after 40 mins in presence of [gamma-33P-ATP] by scintillation counting analysis", "method_in_brief": "as §1"}, "[5]": {"biological_target": "MAP kinase-activated protein kinase 2 (Homo sapiens) (UniProt P49137)", "sequence (P49137 whole entry, looked up)": "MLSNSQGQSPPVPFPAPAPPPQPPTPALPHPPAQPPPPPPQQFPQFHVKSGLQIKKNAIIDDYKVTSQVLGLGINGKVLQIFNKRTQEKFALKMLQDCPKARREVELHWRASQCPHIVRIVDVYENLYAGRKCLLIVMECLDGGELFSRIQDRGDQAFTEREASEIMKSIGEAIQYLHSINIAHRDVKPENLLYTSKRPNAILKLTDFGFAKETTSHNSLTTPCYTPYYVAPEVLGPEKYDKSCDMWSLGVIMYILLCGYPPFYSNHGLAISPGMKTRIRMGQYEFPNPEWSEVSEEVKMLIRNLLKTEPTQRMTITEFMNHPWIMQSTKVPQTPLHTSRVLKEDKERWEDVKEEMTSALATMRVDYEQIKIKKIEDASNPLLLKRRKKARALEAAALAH", "assay": "Inhibition of human MAPKAPK2 using KKLNRTLSVA as substrate at 100 uM after 40 mins in presence of [gamma-33P-ATP] by scintillation counting analysis", "method_in_brief": "as §1"}}, "note": "Activity calls are given as the source filed them. The calls are words filed in the database; no cut-off is given here."}
{"compound": "CCOc1c(S(=O)(=O)NC2CC(C)(C)NC(C)(C)C2)ccc(Cl)c1Cl", "values": [{"measurement": "inhibition", "setting": "[1]", "value": "inactive"}, {"measurement": "Activity", "setting": "HEK293", "value": "Non-Toxic"}, {"measurement": "inhibition", "setting": "Homo sapiens", "value": "inactive"}, {"measurement": "inhibition", "setting": "[2]", "value": "inactive"}, {"measurement": "inhibition", "setting": "[3]", "value": "inactive"}, {"measurement": "inhibition", "setting": "[4]", "value": "inactive"}, {"measurement": "inhibition", "setting": "[5]", "value": "inactive"}]}
